Active and inactive are the calls of the source. No cut-off for these calls is given here.
Legend:
[1] = Bioavailability in rat at 3 mg/kg, iv; format: ADME, organism-based; details: in vivo
[2] = AUC (0 to infinity) in rat plasma at 10 mg/kg, po; format: ADME, organism-based; parameters: dose 10 mg/kg, route oral, time infinity
Procedure, shortened: (§1)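 Compound was given orally or intravenously in 1% DMSO/0.5% HPMC vehicle. Concentrations in plasma, or in brain where stated, gave Tmax, Cmax, T1/2, AUC0-t and AUC0-inf.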

[3] = molecular target: Bromodomain-containing protein 2 (Homo sapiens) (UniProt P25440); test: Inhibition of BRD2 bromodomain 2 (unknown origin)
Bromodomain-containing protein 2 (Homo sapiens), sequence (P25440 whole entry, looked up, the tested form may be a part, canonical isoform): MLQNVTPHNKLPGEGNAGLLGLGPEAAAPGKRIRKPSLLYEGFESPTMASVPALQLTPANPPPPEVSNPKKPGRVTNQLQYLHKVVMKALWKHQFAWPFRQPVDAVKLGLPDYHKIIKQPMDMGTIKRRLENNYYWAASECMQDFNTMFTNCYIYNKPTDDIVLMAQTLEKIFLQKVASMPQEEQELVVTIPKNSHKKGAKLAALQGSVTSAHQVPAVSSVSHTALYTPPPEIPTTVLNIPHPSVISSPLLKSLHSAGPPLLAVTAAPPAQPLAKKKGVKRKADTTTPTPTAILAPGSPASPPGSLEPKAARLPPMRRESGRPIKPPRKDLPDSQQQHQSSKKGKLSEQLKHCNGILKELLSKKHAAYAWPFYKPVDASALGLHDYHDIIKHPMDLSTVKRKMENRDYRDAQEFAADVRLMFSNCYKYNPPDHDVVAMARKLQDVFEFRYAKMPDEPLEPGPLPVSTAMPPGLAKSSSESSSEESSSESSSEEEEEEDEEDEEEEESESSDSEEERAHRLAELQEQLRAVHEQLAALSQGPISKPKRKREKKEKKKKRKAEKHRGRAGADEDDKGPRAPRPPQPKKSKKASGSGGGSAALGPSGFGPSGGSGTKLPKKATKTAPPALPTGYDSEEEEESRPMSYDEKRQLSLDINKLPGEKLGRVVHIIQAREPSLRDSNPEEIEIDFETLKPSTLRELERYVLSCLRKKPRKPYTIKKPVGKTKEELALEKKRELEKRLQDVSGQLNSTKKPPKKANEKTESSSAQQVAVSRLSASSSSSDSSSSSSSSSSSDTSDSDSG
Procedure, shortened: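 Bromodomain binding panel (32 bromodomains) screened at 1 μM; primary binding read-out reported as percent of control, lower values meaning stronger binding.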

A549 = test: Antiproliferative activity against human A549 cells after 72 hrs by CCK8 or SRB assay; format: functional, cell-based
[4] = AUC (0 to infinity) in dog plasma at 3 mg/kg, po; format: ADME, organism-based, Canis lupus familiaris; parameters: dose 3 mg/kg, route oral, time infinity; procedure, shortened: as §1
MV4-11 [5] = test: Induction of apoptosis in human MV4-11 cells assessed as reduction in BCL-2 level after 24 hrs by Western blot analysis; format: functional, cell-based
Procedure, shortened: (§2)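 MV4-11 cells exposed to compound at the indicated doses for 24 h; lysates probed by Western blotting for the target protein, with GAPDH as loading control.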

[6] = molecular target: Nucleosome-remodeling factor subunit BPTF (Homo sapiens) (UniProt Q12830); test: Binding affinity to human partial length FALZ (S2791 to H2911 residues) expressed in Escherichia coli BL21 cells assessed as residual binding level at 1 uM measured after 1 hr by quantitative PCR based BROMOscan assay relative to control
Procedure, shortened: (§3)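 A BROMOScan competition-binding panel of 32 bromodomains was run at a single 1 μM compound concentration. Results are primary-screen 'Percent Control', where lower values indicate stronger binding.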

MV4-11 [7] = test: Antitumor activity against human MV4-11 cells xenografted in po dosed Balb/c nude mouse assessed as tumor growth inhibition administered once daily and measured twice a week by caliper method; format: functional, organism-based
[8] = AUC (0 to infinity) in ICR mouse plasma at 100 mg/kg, po administered via gavage measured after 0.25 to 24 hrs by UPLC/MS analysis; format: ADME, organism-based; parameters: dose 100 mg/kg, time infinity, route oral
Procedure, shortened: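 Male ICR mice were dosed orally in 1% DMSO/0.5% HPMC vehicle. Plasma (and brain, where stated) concentrations gave Tmax, Cmax, T1/2, AUC0-t and AUC0-inf.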

[9] = Cmax in rat brain at 50 mg/kg, po; format: ADME, organism-based; parameters: dose 50 mg/kg, route oral
MV4-11 [10] = test: Induction of apoptosis in human MV4-11 cells assessed as increase in cleaved caspase-8 level after 24 hrs by Western blot analysis; format: functional, cell-based
Procedure, shortened: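 MV4-11 cells exposed to test agent at the indicated doses for 24 h. Lysates immunoblotted for full-length and cleaved caspase-3, -7, -8 and -9, with GAPDH as the loading reference.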

[11] = AUC (0 to infinity) in rat plasma at 50 mg/kg, po; format: ADME, organism-based; parameters: dose 50 mg/kg, time infinity, route oral; procedure, shortened: as §1
[12] = AUC (0 to t) in rat plasma at 10 mg/kg, po; format: ADME, organism-based; procedure, shortened: as §1
MDA-MB-436 = test: Antiproliferative activity against human MDA-MB-436 cells after 72 hrs by CCK8 or SRB assay; format: functional, cell-based
[13] = molecular target: ATPase family AAA domain-containing protein 2B (Homo sapiens) (UniProt Q9ULI0); test: Binding affinity to human partial length ATAD2B (Q955 to R1082 residues) expressed in Escherichia coli BL21 cells assessed as residual binding level at 1 uM measured after 1 hr by quantitative PCR based BROMOscan assay relative to control; procedure, shortened: as §3
ATPase family AAA domain-containing protein 2B (Homo sapiens), sequence (Q9ULI0 whole entry, the tested form may be a part): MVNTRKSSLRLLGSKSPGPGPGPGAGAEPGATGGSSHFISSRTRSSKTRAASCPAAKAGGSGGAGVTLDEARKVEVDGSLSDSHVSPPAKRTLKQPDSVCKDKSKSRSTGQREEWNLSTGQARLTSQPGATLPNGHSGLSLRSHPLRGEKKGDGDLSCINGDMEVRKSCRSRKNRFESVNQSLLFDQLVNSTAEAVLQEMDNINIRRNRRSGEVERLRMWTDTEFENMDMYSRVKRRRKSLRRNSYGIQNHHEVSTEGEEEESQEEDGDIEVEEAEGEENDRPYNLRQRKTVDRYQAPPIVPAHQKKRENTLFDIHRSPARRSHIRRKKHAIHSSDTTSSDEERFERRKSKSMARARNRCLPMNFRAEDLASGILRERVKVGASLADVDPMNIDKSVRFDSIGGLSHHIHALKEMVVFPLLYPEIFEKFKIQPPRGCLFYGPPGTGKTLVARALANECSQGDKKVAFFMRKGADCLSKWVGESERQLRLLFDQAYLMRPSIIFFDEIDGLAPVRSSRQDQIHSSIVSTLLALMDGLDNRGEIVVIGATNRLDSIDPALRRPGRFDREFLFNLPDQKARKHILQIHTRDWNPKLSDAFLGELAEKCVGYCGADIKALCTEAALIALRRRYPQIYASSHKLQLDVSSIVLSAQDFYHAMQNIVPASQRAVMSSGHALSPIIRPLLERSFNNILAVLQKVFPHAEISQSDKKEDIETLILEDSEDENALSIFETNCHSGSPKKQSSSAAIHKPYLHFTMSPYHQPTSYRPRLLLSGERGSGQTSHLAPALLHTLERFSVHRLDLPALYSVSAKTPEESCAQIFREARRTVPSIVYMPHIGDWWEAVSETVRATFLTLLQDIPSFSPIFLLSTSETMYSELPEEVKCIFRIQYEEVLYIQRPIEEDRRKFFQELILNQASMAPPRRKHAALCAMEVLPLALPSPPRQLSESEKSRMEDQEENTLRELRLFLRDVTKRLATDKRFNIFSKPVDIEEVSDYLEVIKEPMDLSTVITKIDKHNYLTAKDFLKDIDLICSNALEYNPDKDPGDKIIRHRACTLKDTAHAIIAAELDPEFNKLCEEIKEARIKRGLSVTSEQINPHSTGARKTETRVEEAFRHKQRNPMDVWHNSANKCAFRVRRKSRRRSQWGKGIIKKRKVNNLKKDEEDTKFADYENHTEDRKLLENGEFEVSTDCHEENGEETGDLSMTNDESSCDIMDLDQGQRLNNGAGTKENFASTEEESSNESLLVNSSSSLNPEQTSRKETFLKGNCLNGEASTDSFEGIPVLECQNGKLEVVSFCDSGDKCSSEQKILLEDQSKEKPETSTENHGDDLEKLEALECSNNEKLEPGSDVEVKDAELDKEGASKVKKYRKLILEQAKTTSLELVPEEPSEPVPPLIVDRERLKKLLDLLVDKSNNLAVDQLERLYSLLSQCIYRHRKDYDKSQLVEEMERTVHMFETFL

Cytochrome P450 1A2 = molecular target: T1, Cytochrome P450 1A2 (Homo sapiens, UniProt P05177); test: Time-dependent inhibition of CYP1A2 in human liver microsomes at 10 uM using phenacetin as substrate preincubated up to 30 mins followed by NADPH generating system addition and measured after 10 mins; format: ADME
T1 sequence (P05177 whole entry): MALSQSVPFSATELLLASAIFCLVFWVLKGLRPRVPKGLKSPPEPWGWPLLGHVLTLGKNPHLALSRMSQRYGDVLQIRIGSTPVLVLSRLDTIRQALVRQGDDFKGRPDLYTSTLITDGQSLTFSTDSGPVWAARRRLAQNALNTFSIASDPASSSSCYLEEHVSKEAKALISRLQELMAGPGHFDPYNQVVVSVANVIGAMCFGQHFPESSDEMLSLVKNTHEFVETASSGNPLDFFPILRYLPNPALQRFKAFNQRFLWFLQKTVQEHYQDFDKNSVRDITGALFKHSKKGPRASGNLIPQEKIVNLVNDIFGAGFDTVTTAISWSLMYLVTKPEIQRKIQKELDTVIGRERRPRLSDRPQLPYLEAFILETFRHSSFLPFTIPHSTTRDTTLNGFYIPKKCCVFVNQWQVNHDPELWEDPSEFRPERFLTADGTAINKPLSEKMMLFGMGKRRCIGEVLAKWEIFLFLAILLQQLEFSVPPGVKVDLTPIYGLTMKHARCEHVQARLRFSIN
Procedure, shortened: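 Human liver microsomes 0.2 mg/mL, 100 mM phosphate pH 7.4, 10 μM test compound, preincubated 0, 5, 10 and 30 min at 37 °C; then NADPH plus probe cocktail (5 μM midazolam, 50 μM testosterone, 5 μM dextromethorphan, 10 μM diclofenac, 50 μM phenacetin, 50 μM S-(+)-mephenytoin) added; 10 min reaction; kobs in units of 10^-4/min.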

[14] = AUC (0 to t) in dog plasma at 1 mg/kg, iv; format: ADME, organism-based, Canis lupus familiaris; procedure, shortened: as §1
[15] = molecular target: Bromodomain-containing protein 2 (Homo sapiens) (UniProt P25440); test: Binding affinity to human partial length BRD2 bromodomain 1 isoform 1 (K71 to N194 residues) expressed in Escherichia coli BL21 cells assessed as residual binding level at 1 uM measured after 1 hr by quantitative PCR based BROMOscan assay relative to control; procedure, shortened: as §3
MV4-11 [16] = test: Induction of apoptosis in human MV4-11 cells assessed as reduction in XIAP level after 24 hrs by Western blot analysis; format: functional, cell-based
[17] = Bioavailability in dog at 1 mg/kg, iv; format: ADME, organism-based, Canis lupus familiaris; details: in vivo
[18] = molecular target: Histone acetyltransferase p300 (Homo sapiens) (UniProt Q09472); test: Binding affinity to human partial length EP300 (A1040 to G1161 residues) expressed in Escherichia coli BL21 cells assessed as residual binding level at 1 uM measured after 1 hr by quantitative PCR based BROMOscan assay relative to control; procedure, shortened: as §3
Histone acetyltransferase p300 (Homo sapiens), sequence (Q09472 whole entry, the tested form may be a part): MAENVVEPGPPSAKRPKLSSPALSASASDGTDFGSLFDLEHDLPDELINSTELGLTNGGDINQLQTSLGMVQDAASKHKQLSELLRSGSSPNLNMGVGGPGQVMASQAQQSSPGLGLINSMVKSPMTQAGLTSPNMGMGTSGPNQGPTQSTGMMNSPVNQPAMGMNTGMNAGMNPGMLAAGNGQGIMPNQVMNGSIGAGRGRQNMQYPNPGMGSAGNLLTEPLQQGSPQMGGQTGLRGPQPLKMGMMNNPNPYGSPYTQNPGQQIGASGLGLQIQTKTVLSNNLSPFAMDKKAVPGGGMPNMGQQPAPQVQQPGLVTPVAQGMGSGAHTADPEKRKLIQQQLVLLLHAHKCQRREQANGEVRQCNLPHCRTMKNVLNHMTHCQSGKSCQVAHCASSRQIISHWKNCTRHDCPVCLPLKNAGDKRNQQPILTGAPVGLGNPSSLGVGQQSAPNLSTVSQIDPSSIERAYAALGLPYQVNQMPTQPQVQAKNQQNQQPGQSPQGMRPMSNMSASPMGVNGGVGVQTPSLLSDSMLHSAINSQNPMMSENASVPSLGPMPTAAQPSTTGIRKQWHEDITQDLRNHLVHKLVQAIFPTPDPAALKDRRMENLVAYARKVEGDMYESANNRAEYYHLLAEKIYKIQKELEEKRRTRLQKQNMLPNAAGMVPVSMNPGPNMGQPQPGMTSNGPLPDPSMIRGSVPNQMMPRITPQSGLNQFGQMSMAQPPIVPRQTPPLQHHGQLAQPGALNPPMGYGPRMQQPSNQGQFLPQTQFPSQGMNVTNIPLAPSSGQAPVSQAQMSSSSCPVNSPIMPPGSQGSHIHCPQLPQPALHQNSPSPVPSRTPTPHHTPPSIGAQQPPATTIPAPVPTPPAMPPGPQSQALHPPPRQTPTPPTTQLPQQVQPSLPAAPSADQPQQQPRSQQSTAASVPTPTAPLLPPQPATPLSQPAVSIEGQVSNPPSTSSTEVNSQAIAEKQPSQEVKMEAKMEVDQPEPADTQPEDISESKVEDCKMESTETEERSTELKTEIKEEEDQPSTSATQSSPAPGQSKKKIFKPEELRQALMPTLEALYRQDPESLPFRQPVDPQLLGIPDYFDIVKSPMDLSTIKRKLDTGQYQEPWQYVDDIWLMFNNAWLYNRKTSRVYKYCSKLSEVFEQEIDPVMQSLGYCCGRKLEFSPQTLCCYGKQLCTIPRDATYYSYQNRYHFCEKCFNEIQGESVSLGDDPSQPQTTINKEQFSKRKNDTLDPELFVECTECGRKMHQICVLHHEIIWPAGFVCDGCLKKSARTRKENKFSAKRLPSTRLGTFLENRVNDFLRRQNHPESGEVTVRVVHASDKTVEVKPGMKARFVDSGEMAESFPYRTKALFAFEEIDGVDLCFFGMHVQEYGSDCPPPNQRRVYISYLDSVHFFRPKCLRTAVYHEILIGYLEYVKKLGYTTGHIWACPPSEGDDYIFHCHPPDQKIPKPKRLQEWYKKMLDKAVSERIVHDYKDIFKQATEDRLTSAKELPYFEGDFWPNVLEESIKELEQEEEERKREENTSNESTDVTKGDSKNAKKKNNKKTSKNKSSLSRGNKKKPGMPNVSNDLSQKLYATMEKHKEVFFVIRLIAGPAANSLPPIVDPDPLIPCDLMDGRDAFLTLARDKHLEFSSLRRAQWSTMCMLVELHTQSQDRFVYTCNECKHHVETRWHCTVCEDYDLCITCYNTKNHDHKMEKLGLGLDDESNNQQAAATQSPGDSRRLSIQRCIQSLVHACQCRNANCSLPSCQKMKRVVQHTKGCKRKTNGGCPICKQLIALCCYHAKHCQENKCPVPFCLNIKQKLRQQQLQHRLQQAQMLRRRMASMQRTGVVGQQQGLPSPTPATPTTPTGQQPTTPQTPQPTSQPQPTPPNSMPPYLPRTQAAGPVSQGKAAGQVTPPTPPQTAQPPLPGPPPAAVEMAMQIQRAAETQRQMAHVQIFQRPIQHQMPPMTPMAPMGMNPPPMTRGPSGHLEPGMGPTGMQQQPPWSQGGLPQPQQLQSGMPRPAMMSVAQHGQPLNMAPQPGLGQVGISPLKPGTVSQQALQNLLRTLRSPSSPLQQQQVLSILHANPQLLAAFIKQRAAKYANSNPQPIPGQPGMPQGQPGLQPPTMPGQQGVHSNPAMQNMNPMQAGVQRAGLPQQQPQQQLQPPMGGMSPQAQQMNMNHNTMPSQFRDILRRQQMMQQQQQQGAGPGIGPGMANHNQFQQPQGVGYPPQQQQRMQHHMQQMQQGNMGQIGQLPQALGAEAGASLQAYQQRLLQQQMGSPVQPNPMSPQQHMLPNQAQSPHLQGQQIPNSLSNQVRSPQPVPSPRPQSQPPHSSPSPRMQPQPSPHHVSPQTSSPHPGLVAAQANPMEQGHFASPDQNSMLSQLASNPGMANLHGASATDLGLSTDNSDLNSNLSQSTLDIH

MV4-11 [19] = test: Induction of apoptosis in human MV4-11 cells after 24 hrs by Annexin V staining based assay; format: functional, cell-based
[20] = Tmax in rat plasma at 10 mg/kg, po; format: ADME, organism-based
Procedure, shortened: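 Oral dosing in 1% DMSO/0.5% HPMC vehicle (dog 3 mg/kg; rat 10 mg/kg); plasma drug levels measured.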

[21] = Half life in dog plasma at 1 mg/kg, iv; format: ADME, organism-based, Canis lupus familiaris
MV4-11 [22] = test: Induction of apoptosis in human MV4-11 cells assessed as increase in cleaved caspase-7 level after 24 hrs by Western blot analysis; format: functional, cell-based; procedure, shortened: as §2
[23] = molecular target: Bromodomain-containing protein 9 (Homo sapiens) (UniProt Q9H8M2); test: Binding affinity to human partial length BRD9 (R130 to V259 residues) expressed in Escherichia coli BL21 cells assessed as residual binding level at 1 uM measured after 1 hr by quantitative PCR based BROMOscan assay relative to control; procedure, shortened: as §3
SK-OV-3 = test: Antiproliferative activity against human SKOV3 cells after 72 hrs by CCK8 or SRB assay; format: functional, cell-based

Cc1ccc(-n2nc(C(=O)N3C[C@@H](C)N[C@@H](C)C3)nc2-c2ccc3c(c2)N(C2CCCC2)[C@H](C)C(=O)N3C)cc1
bioavailability [1]: 18.2%
AUC(0-inf) [2]: 1270 ng·h/mL
inhibition [3]: Active
Activity (A549): Active
AUC(0-inf) [4]: 798 ng·h/mL
Activity (MV4-11 [5]): Dose-dependent effect
Activity [6]: 70 to 100%
TGI (MV4-11 [7]): Dose-dependent effect
AUC(0-inf) [8]: 82400 ng·h/mL
Cmax [9]: 87.6 ng/mL
Activity (MV4-11 [10]): Dose-dependent effect
AUC(0-inf) [11]: 4310 ng·h/mL
AUC(0-t) [12]: 1220 ng·h/mL
Activity (MDA-MB-436): Active
Activity [13]: 70 to 100%
TDI (Cytochrome P450 1A2): Not Active
AUC(0-t) [14]: 726 ng·h/mL
Activity [15]: < 5%
Activity (MV4-11 [16]): Dose-dependent effect
bioavailability [17]: 34.3%
Activity [18]: 20 to 50%
Activity (MV4-11 [19]): Dose-dependent effect
Tmax [20]: 2.3 h
half-life [21]: 9.4 h
Activity (MV4-11 [22]): Dose-dependent effect
Activity [23]: 70 to 100%
Activity (SK-OV-3): Active
